Data published in ChEMBL document CHEMBL1126794, “2-(Quinuclidin-3-yl)pyrido[4,3-b]indol-1-ones and isoquinolin-1-ones. Potent conformationally restricted 5-HT3 receptor antagonists” (J Med Chem, 1993).
pKi: −log10 of the molar value.

Legend:
[1] = biological target: T1, Serotonin 3 (5-HT3) receptor (Rattus norvegicus, UniProt P35563+Q9JJ16); experiment: Binding affinity against 5-hydroxytryptamine 3 (5-HT3) receptor in rat brain cortical membranes using radioligand [3H]quipazine; assay type: cell membranes
T1 sequence (P35563 whole entry): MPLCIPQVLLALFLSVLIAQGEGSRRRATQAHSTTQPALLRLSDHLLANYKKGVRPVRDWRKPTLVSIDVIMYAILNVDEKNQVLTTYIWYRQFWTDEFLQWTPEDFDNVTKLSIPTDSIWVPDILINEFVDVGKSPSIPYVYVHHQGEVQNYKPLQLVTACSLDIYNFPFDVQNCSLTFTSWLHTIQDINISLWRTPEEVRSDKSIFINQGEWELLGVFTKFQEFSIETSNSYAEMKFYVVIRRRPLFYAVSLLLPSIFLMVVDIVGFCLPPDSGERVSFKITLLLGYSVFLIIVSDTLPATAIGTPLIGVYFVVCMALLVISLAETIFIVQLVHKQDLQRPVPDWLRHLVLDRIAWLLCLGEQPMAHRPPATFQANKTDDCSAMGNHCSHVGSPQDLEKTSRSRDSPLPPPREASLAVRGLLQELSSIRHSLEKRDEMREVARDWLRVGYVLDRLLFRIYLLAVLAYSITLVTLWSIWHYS
T1 sequence (Q9JJ16 whole entry): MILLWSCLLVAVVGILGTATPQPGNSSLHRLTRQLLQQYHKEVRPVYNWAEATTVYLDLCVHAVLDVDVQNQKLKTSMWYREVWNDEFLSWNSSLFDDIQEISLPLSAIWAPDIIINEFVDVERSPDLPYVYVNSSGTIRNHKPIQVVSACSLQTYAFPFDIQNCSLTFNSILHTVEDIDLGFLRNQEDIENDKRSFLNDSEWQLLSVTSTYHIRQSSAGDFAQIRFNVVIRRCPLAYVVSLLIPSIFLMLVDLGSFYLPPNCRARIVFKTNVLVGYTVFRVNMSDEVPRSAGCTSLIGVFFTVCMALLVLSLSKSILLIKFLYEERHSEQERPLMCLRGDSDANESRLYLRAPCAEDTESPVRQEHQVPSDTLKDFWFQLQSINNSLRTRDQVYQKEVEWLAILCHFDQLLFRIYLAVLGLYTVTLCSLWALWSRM
Summary of the method: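 Rat cerebral cortex membranes, washed in 50 mM Tris pH 7.4, incubated 45 min at 25 °C in Tris-Krebs buffer pH 7.4 with 0.3–0.7 nM [3H]quipazine plus 0.1 μM paroxetine. Ten test concentrations from 1e-12 to 1e-4 M. Nonspecific binding defined with 1.0 μM racemic zacopride. Filtration, scintillation counting, IC50 by iterative fit, Ki by Cheng-Prusoff. Means of ≥3 determinations, or of two.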

Rattus norvegicus [2] = experiment: Potency to inhibit bradycardiac effect measured by Von Bezold-Jarisch assay in 9 anesthetized rats; assay type: functional; parameters: ID50: unit not given here
Summary of the method: (§1)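 Male Sprague-Dawley rats, 250–380 g, under urethane (1.5 g/kg ip), with cannulated trachea and femoral veins; heart rate recorded by ECG. Lowest consistent bradycardic dose of 2-methyl-5-HT titrated iv, then given every 12 min. Increasing iv doses given 5 min before each challenge, with saline vehicle group.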

Rattus norvegicus [3] = experiment: Potency to inhibit bradycardiac effect measured by Von Bezold-Jarisch assay in 8 anesthetized rats; assay type: functional; settings: read-out: ID50 (the source's name); summary of the method: as §1

Compound | pKi [1] | other results
O=C1c2cccc3c2[C@@H](CCC3)CN1[C@H]1CN2CCC1CC2 | 8.40 | 
Cl.O=c1c2cccc3c2c(cn1[C@@H]1CN2CCC1CC2)CCC3 | 9.80 | ID50 (Rattus norvegicus [2]): 0.1
O=C(NC1CN2CCC1CC2)c1c2n(c3ccccc13)CCCC2 (stereo not given) | 8.60 | 
O=C1c2cccc3c2[C@H](CCC3)CN1[C@H]1CN2CCC1CC2 | 8.60 | 
Cl.O=c1c2cccc3c2c(cn1C1CN2CCC1CC2)CC3 (stereo not given) | 9.20 | ED50 (Rattus norvegicus [2]; Rattus norvegicus, read-out: ID50 (the source's name)): 0.18 µg/kg
O=c1c2cccc(Cl)c2ccn1[C@@H]1CN2CCC1CC2 | 8.60 | 
COc1ccc2c(=O)n([C@@H]3CN4CCC3CC4)cc3c2c1CCC3 | 7.90 | 
O=c1c2ccccc2ccn1C1CN2CCC1CC2 (stereo not given) | 8.00 | 
Cc1cccc2c(=O)n(C3CN4CCC3CC4)ccc12.Cl (stereo not given) | 9.20 | ED50 (Rattus norvegicus [3]): 0.1 µg/kg
Cc1cccc2c1CCN([C@@H]1CN3CCC1CC3)C2=O.Cl | 9.50 | ED50 (Rattus norvegicus [3]): 0.13 µg/kg
Cc1ccccc1C(=O)NC1CN2CCC1CC2 (stereo not given) | 6.20 | 
